This passage reports IC50 and Activity results from ChEMBL document CHEMBL3102698, “New highly toxic bile acids derived from deoxycholic acid, chenodeoxycholic acid and lithocholic acid” (Bioorg Med Chem, 2014).

Molecules are shown by their SMILES. Active and inactive are the calls of the source. The calls are words filed in the database; no cut-off is given here.

Holding throughout (format): functional, cell-based
Assay [1] relates to Caco-2. Nature of the assay: Cytotoxicity against human Caco2 cells assessed as cell viability after 24 hrs by MTT assay. As to conditions: Caco-2, 24 h. An outline of the steps:
(§1)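 Cells grown to 70% confluence (Caco-2 seeded 8 × 10^3/well, HT1080 12 × 10^4/well), serum-starved 1 h, then exposed 24 h serum-free to 0.1-1000 µM (DMSO ≤0.5%). MTT 0.5 mg/mL added for 3 h at 37 °C; formazan dissolved in DMSO, OD read at 540 nm. Viability taken as % of untreated OD. IC50 fitted from eight concentration levels, at least three experiments in triplicate.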
A general note: Formazan colour is commonly taken as a measure of viable cells.

Assay [2] is described as follows: Cytotoxicity against human HT1080 cells assessed as cell viability after 24 hrs by MTT assay. Conditions: HT-1080, 24 h. An outline of the steps: as §1
Assay [3] deals with Caco-2. Nature of the assay: Cytotoxicity against human Caco2 cells assessed as cell viability at 10 uM after 24 hrs by MTT assay in presence of antioxidant N-acetyl cysteine. The essentials: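 MTT viability run on Caco-2 with and without 1 mM N-acetyl cysteine co-incubation. Compounds at 10 µM, natural bile acids at 100 µM, 24 h serum-free after 1 h serum starvation. MTT 0.5 mg/mL for 3 h at 37 °C, then DMSO solubilisation and OD at 540 nm, expressed as % of untreated; n = 3.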

On to `C[C@H](CCC(=O)NC1CCCCC1)[C@H]1CC[C@H]2[C@@H]3CC[C@@H]4C[C@@H](N=[N+]=[N-])CC[C@]4(C)[C@H]3C[C@H](O)[C@]12C`, for which the values for the IC50 (in the assay on Caco-2 [1]; in assay [2]) were over 1000 µM and over 100 µM, respectively.
Consider `C[C@H](CCC(=O)NC1CC1)[C@H]1CC[C@H]2[C@@H]3CC[C@@H]4C[C@H](N=[N+]=[N-])CC[C@]4(C)[C@H]3C[C@H](O)[C@]12C`, for which, in the assay with Caco-2 [3], the outcome was inactive. For the same molecule, the 50% inhibitory concentration (IC50) (as a rule, the concentration needed to halve the response being measured) in the assay on Caco-2 [1] was found to be 2.3 µM; in assay [2], 5.7 µM.
For `C[C@H](CCC(=O)NC1CC1)[C@H]1CC[C@H]2C3=CC[C@@H]4C[C@H](O)CC[C@]4(C)[C@H]3CC[C@]12C`, in the assay on Caco-2 [1], the IC50 worked out at 9.5 µM.
On to `C[C@H](CCC(=O)NCc1ccccc1)[C@H]1CC[C@H]2[C@@H]3CC[C@@H]4C[C@@H](N=[N+]=[N-])CC[C@]4(C)[C@H]3CC[C@]12C`, for which the 50% inhibitory concentration (IC50) (with Caco-2 [1]; in assay [2]) was over 100 µM in each case.
For the molecule `C[C@H](CCC(=O)O)[C@H]1CC[C@H]2C3=CC[C@@H]4C[C@H](O)CC[C@]4(C)[C@H]3CC[C@]12C`, in the assay on Caco-2 [1], the IC50 was over 100 µM.
On to `C[C@H](CCC(=O)O)[C@H]1CC[C@H]2[C@@H]3[C@H](O)C[C@@H]4C[C@@H](N=[N+]=[N-])CC[C@]4(C)[C@H]3CC[C@]12C`, for which the half-inhibitory concentration (IC50) in the assay on Caco-2 [1] worked out at 40.3 µM; in assay [2], 23.6 µM.
For the molecule `C[C@H](CCC(=O)NC1CC1)[C@H]1CC[C@H]2[C@@H]3CC[C@@H]4C[C@@H](N=[N+]=[N-])CC[C@]4(C)[C@H]3CC[C@]12C`, the 50% inhibitory concentration (IC50) (in the assay with Caco-2 [1]; in assay [2]) was over 100 µM in each case.
Consider `CCCNC(=O)CC[C@@H](C)[C@H]1CC[C@H]2[C@@H]3CC[C@@H]4C[C@@H](N=[N+]=[N-])CC[C@]4(C)[C@H]3CC[C@]12C`, for which the concentration for half-maximal inhibition (IC50) is over 1000 µM in the assay with Caco-2 [1] and over 200 µM in assay [2].
In the case of `CC(=O)O[C@@H]1C[C@@H]2C[C@@H](N=[N+]=[N-])CC[C@]2(C)[C@H]2CC[C@]3(C)[C@@H]([C@H](C)CCC(N)=O)CC[C@H]3[C@H]12`, in the assay with Caco-2 [1], the IC50 amounted to 5.5 µM.
On the same count and under the same terms, as for `CC(=O)O[C@@H]1C[C@@H]2C[C@@H](N=[N+]=[N-])CC[C@]2(C)[C@H]2CC[C@]3(C)[C@@H]([C@H](C)CCC(=O)NC4CC4)CC[C@H]3[C@H]12`, the figure is 6.2 µM.
For the molecule `C[C@H](CCC(=O)O)[C@H]1CC[C@H]2[C@@H]3[C@H](O)C[C@@H]4C[C@H](N=[N+]=[N-])CC[C@]4(C)[C@H]3CC[C@]12C`, the concentration for half-maximal inhibition (IC50) stood at 43.7 µM in the assay on Caco-2 [1] and 26.2 µM in assay [2].
On to `C[C@H](CCC(=O)NC1CCCCC1)[C@H]1CC[C@H]2[C@@H]3CC[C@@H]4C[C@@H](N=[N+]=[N-])CC[C@]4(C)[C@H]3CC[C@]12C`, for which the IC50 (with Caco-2 [1]; in assay [2]) was over 1000 µM in each case.
Regarding `C[C@H](CCC(N)=O)[C@H]1CC[C@H]2C3=CC[C@@H]4C[C@H](O)CC[C@]4(C)[C@H]3CC[C@]12C`, the IC50 with Caco-2 [1] was over 100 µM.
Turning to `C[C@H](CCC(N)=O)[C@H]1CC[C@H]2[C@@H]3CC[C@@H]4C[C@@H](N=[N+]=[N-])CC[C@]4(C)[C@H]3C[C@H](O)[C@]12C`, the values for the concentration for half-maximal inhibition (IC50) (in the assay on Caco-2 [1]; in assay [2]) were 10.7 µM and 3.6 µM, respectively.
For `CC(=O)O[C@@H]1C[C@@H]2C[C@@H](N=[N+]=[N-])CC[C@]2(C)[C@H]2CC[C@]3(C)[C@@H]([C@H](C)CCC(=O)O)CC[C@H]3[C@H]12`, the 50% inhibitory concentration (IC50) with Caco-2 [1] came out at 15.6 µM.
